This is an account of results in ChEMBL document CHEMBL4265912, “Design, synthesis and identification of novel substituted 2-amino thiazole analogues as potential anti-inflammatory agents targeting 5-lipoxygenase” (Eur J Med Chem, 2018).

For data set [1], the target named is T1, Polyunsaturated fatty acid 5-lipoxygenase (Homo sapiens) (UniProt P09917).
T1 sequence (whole entry): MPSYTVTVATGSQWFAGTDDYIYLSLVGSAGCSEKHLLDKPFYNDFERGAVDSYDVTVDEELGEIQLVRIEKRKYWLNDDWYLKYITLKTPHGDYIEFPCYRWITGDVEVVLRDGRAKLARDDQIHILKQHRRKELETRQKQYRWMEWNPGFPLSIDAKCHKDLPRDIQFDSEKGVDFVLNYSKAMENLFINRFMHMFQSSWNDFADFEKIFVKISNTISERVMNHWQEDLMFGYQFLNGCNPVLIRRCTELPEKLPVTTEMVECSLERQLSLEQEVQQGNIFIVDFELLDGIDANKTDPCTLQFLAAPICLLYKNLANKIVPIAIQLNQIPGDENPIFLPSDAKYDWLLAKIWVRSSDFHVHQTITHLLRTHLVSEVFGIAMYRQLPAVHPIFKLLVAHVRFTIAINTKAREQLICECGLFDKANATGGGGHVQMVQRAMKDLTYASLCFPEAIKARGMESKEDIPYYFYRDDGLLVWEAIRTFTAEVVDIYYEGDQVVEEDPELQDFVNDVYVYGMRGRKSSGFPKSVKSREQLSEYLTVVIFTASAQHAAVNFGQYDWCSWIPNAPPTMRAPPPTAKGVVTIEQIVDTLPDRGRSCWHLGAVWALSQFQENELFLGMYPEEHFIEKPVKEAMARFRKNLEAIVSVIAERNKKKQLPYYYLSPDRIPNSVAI
Kind of data set: Inhibition of recombinant human 5-LOX expressed in Escherichia coli BL21 at 10 uM using arachidonic acid as substrate by UV-vis spectrophotometric method relative to control. In outline: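 Partially purified human 5-LOX, expressed in E. coli BL21 (IPTG induction, ammonium sulfate precipitation, 100000 × g supernatant). Buffer: 25 mM HEPES pH 7.3, EDTA, 10 mM CaCl2, 4 mM ATP; compound in 2% DMSO added at 4 °C; started with 30 μM AA. 5-HPETE read at 236 nm. Single point at 10 μM; IC50 from inhibition-versus-concentration curves; three repeats.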

The nature of data set [2]: Antioxidant activity assessed as DPPH radical scavenging activity at 20 uM measured after 30 mins. Format: functional. The method, boiled down: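 Test compound at 20 μM added to 0.1 mM DPPH in methanol, incubated 30 min at room temperature in dark; absorbance read at 517 nm; ascorbic acid reference; percent scavenging calculated; three repeats, mean ± SEM.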
In data set [3] the target is T2, Polyunsaturated fatty acid 5-lipoxygenase (Homo sapiens, UniProt P09917).
T2 sequence (P09917 whole entry): T1 sequence (whole entry)
The data set is described as follows: Inhibition of recombinant human 5-LOX expressed in Escherichia coli BL21 using arachidonic acid as substrate by UV-vis spectrophotometric method. The method, boiled down: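 Partially purified human 5-LOX, expressed in E. coli BL21 (IPTG induction, ammonium sulfate precipitation, 100000 × g supernatant). Buffer: 25 mM HEPES pH 7.3, EDTA, 10 mM CaCl2, 4 mM ATP; compound in 2% DMSO added at 4 °C; started with 30 μM AA.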

For data set [4], the target named is T1, Polyunsaturated fatty acid 5-lipoxygenase (Homo sapiens). Kind of data set: Inhibition of recombinant human 5-LOX pseudoperoxidase activity expressed in Escherichia coli BL21 assessed as compound redox activity by measuring decrease in 13(S)-HpODE product formation at 10 uM by UV-vis spectrophotometric method. Also noted: scale not given: the % may be the effect or the level left. The method, boiled down:
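Pseudoperoxidase: 10 μM inhibitor (1:1 to substrate) starts reaction in 50 mM potassium phosphate pH 7.4, 0.3 mM CaCl2, 0.1 mM EDTA, 200 μM ATP, 10 μM 13(S)-HPODE with 5-LOX; loss of hydroperoxide followed at 234 nm over 300 s, relative to control.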

Compound in data set [5]: COc1ccc(-c2nc(N(c3ccccc3)c3ccccc3)sc2C(=O)c2ccccc2)cc1
Kind of data set: Competitive inhibition of recombinant human 5-LOX expressed in Escherichia coli BL21 assessed as Vmax for substrate at 5 uM using arachidonic acid as substrate by Lineweaver-Burk plot analysis (reference value: 0.39 +/- 0.02 nmol/min).

Compound in data set [6]: COc1ccc(-c2nc(N(c3ccccc3)c3ccccc3)sc2C(=O)c2ccccc2)cc1
Kind of data set: Competitive inhibition of recombinant human 5-LOX expressed in Escherichia coli BL21 assessed as Vmax for substrate at 10 uM using arachidonic acid as substrate by Lineweaver-Burk plot analysis (reference value: 0.39 +/- 0.02 nmol/min).

Compound in data set [7]: COc1ccc(-c2nc(N(c3ccccc3)c3ccccc3)sc2C(=O)c2ccccc2)cc1
The data set is described as follows: Competitive inhibition of recombinant human 5-LOX expressed in Escherichia coli BL21 assessed as Km for substrate at 5 uM using arachidonic acid as substrate by Lineweaver-Burk plot analysis (reference value: 0.42 +/- 0.15 microM).

Compound in data set [8]: COc1ccc(-c2nc(N(c3ccccc3)c3ccccc3)sc2C(=O)c2ccccc2)cc1
Kind of data set: Competitive inhibition of recombinant human 5-LOX expressed in Escherichia coli BL21 assessed as Km for substrate at 10 uM using arachidonic acid as substrate by Lineweaver-Burk plot analysis (reference value: 0.42 +/- 0.15 microM).

Compound in data set [9]: O=C(NC(=S)N1CCN(c2ccccc2)CC1)c1ccccc1
The data set is described as follows: Mixed non-competitive inhibition of recombinant human 5-LOX expressed in Escherichia coli BL21 assessed as Vmax for substrate at 5 uM using arachidonic acid as substrate by Lineweaver-Burk plot analysis (reference value: 0.48 +/- 0.02 nmol/min).

Compound in data set [10]: O=C(NC(=S)N1CCN(c2ccccc2)CC1)c1ccccc1
The data set is described as follows: Mixed non-competitive inhibition of recombinant human 5-LOX expressed in Escherichia coli BL21 assessed as Vmax for substrate at 10 uM using arachidonic acid as substrate by Lineweaver-Burk plot analysis (reference value: 0.48 +/- 0.02 nmol/min).

Compound in data set [11]: O=C(NC(=S)N1CCN(c2ccccc2)CC1)c1ccccc1
Kind of data set: Mixed non-competitive inhibition of recombinant human 5-LOX expressed in Escherichia coli BL21 assessed as Km for substrate at 5 uM using arachidonic acid as substrate by Lineweaver-Burk plot analysis (reference value: 0.7761 +/- 0.22 microM).

Compound in data set [12]: O=C(NC(=S)N1CCN(c2ccccc2)CC1)c1ccccc1
The data set is described as follows: Mixed non-competitive inhibition of recombinant human 5-LOX expressed in Escherichia coli BL21 assessed as Km for substrate at 10 uM using arachidonic acid as substrate by Lineweaver-Burk plot analysis (reference value: 0.7761 +/- 0.22 microM).

As for `O=C(c1ccccc1)c1sc(N2CCCCC2)nc1-c1ccccc1`, in data set [1], the inhibition stood at 85.2%. Besides, the Activity was 8.5% in data set [2] and 0.6% in data set [4]. Moreover, in [3], the half-inhibitory concentration (IC50) came out at 3.1 µM.

Consider `O=C(c1ccccc1)c1sc(N2CCOCC2)nc1-c1ccccc1`, for which, in data set [1], the inhibition was determined as 85.3%. Moreover, the figures for the Activity in data set [2] and in [4] were 9.5% and 2.1%, respectively. Besides, in [3], the IC50 is 2.3 µM.

Consider `CN(c1ccccc1)c1nc(-c2ccccc2)c(C(=O)c2ccccc2)s1`, for which the inhibition in data set [1] was 67.8%. The Activity in [2] turned out to be 4.6%.

As to `O=C1O[C@H]([C@@H](O)CO)C(O)=C1O`, the Activity in data set [2] was determined as 84.1%.

For `O=C(NC(=S)N1CCN(c2ccccc2)CC1)c1ccccc1`, the inhibition in data set [1] was 91.3%. The Activity is 24.1% in [2] and -46.2% in data set [4]. Besides, the IC50 in data set [3] was 1.4 µM.

Regarding `COc1ccc(C(=O)NC(=S)N2CCCCC2)cc1`, the inhibition in [1] amounted to 86%. In addition, in data set [2], the Activity came out at 21.8%. Further, in data set [3], the 50% inhibitory concentration (IC50) was 3.3 µM.

As for `O=C(NC(=S)N1CCCCC1)c1ccc(F)cc1`, the inhibition in data set [1] was 80.7%. The Activity in data set [2] was 5.9%. Besides, in [3], the IC50 turned out to be 3.8 µM.

With `COc1ccc(C(=O)NC(=S)N(C)Cc2ccccc2)cc1`, in [1], the inhibition was found to be 26.5%. The Activity in data set [2] turned out to be 7.4%.

With `CN(Cc1ccccc1)C(=S)NC(=O)c1ccccc1`, the inhibition in data set [1] stood at 80.7%. Moreover, the Activity in data set [2] was 18.4%.

In the case of `O=C(c1ccccc1)c1sc(N(c2ccccc2)c2ccccc2)nc1-c1ccccc1`, the inhibition in [1] is 48.6%. In addition, the Activity in data set [2] was -4.7%.

In the case of `COc1ccc(-c2nc(N3CCCCC3)sc2C(=O)c2ccccc2)cc1`, the inhibition in [1] worked out at 62%. Moreover, in data set [2], the Activity stood at 9.6%.

As to `CC(c1cc2ccccc2s1)N(O)C(N)=O` (configuration not stated), the Activity in data set [2] amounted to 17.8%.

Regarding `COc1ccc(-c2nc(N3CCN(c4ccccc4)CC3)sc2C(=O)c2ccccc2)cc1`, the inhibition in data set [1] is 53.1%. The Activity in [2] is 7.8%.

`CN(C(=S)NC(=O)c1ccccc1)c1ccccc1`: in data set [1], the inhibition was determined as 78.7%. Moreover, the Activity in [2] is 13.2%.

For the molecule `O=C(c1ccccc1)c1sc(N2CCCC2)nc1-c1ccccc1`, the inhibition in data set [1] came to 75.3%. Also, in data set [2], the Activity is -2.9%.

With `COc1ccc(C(=O)NC(=S)N(c2ccccc2)c2ccccc2)cc1`, the inhibition in [1] was determined as 19.2%. In [2], the Activity came out at 8.1%.

Regarding `O=C(c1ccccc1)c1sc(N(c2ccccc2)c2ccccc2)nc1-c1ccc([N+](=O)[O-])cc1`, the inhibition in data set [1] turned out to be 79.6%. For the same molecule, in [2], the Activity is -2.8%.

Regarding `O=C(NC(=S)N(c1ccccc1)c1ccccc1)c1ccccc1`, the inhibition in data set [1] was 73.3%. Besides, in data set [2], the Activity was determined as 11.3%.

For `O=C(c1ccccc1)c1sc(N2CCN(c3ccccc3)CC2)nc1-c1ccc([N+](=O)[O-])cc1`, in [1], the inhibition is 67.8%. Also, the Activity in [2] turned out to be 8.2%.

Turning to `COc1ccc(C(=O)NC(=S)N2CCN(c3ccccc3)CC2)cc1`, the inhibition in data set [1] is 36.8%. The Activity in data set [2] was 3.7%.

With `O=C(NC(=S)N1CCN(c2ccccc2)CC1)c1ccc([N+](=O)[O-])cc1`, the inhibition in data set [1] is 76.6%. Besides, the Activity in [2] was 20.3%.

Consider `O=C(c1ccccc1)c1sc(N2CCN(c3ccccc3)CC2)nc1-c1ccccc1`, for which the inhibition in data set [1] was 38.3%. Besides, the Activity in data set [2] was -0.7%.

For `CN(Cc1ccccc1)c1nc(-c2ccccc2)c(C(=O)c2ccccc2)s1`, in [1], the inhibition was 53.1%. For the same molecule, the Activity in [2] stood at 3.6%.

Turning to `O=C(NC(=S)N1CCN(c2ccccc2)CC1)c1ccc(F)cc1`, the inhibition in data set [1] was 23.6%. Further, in [2], the Activity was 6.3%.

Regarding `O=C(NC(=S)N1CCOCC1)c1ccccc1`, in [1], the inhibition was 79.4%. Besides, in [2], the Activity was 19.1%.

Regarding `COc1ccc(-c2nc(N(C)Cc3ccccc3)sc2C(=O)c2ccccc2)cc1`, the inhibition in data set [1] worked out at 17.7%. Also, the Activity in [2] is -1.9%.

On to `O=C(c1ccccc1)c1sc(N2CCOCC2)nc1-c1ccc(F)cc1`, for which the inhibition in data set [1] came to 50.2%. Further, the Activity in data set [2] is -0.8%.

For the molecule `O=C(NC(=S)N1CCCCC1)c1ccccc1`, the inhibition in data set [1] is 56.8%. Further, the Activity in [2] came to 23.7%.

Consider `COc1ccc(C(=O)NC(=S)N2CCOCC2)cc1`, for which the inhibition in data set [1] came to 68.3%. For the same molecule, the Activity in [2] is 3.9%.

As for `COc1ccc(-c2nc(N(c3ccccc3)c3ccccc3)sc2C(=O)c2ccccc2)cc1`, the inhibition in data set [1] is 92.8%. The results for the Activity in data set [2] and in data set [4] were 11.8% and 29.4%, respectively. Moreover, the half-maximal inhibitory concentration (IC50) in data set [3] was found to be 0.9 µM.

For the molecule `O=C(NC(=S)N(c1ccccc1)c1ccccc1)c1ccc([N+](=O)[O-])cc1`, the inhibition in [1] came to 30.9%. The Activity in data set [2] stood at 4.7%.

For `O=C(NC(=S)N1CCOCC1)c1ccc(F)cc1`, the inhibition in data set [1] stood at 29.5%. Besides, the Activity in data set [2] was 9.1%.

`O=C(NC(=S)N1CCCC1)c1ccccc1`: the inhibition in data set [1] came out at 24.5%. In addition, the Activity in [2] came to 25.6%.

B1: Polyunsaturated fatty acid 5-lipoxygenase (Homo sapiens), P09917 (protein)
chain: T1 sequence (whole entry)
B1: the Vmax in data set [5] was found to be 0.38 nmol/min; in data set [6], 0.38 nmol/min; in data set [9], 0.4 nmol/min; in [10] it was 0.34 nmol/min. For the same molecule, the Km was found to be 0.99 µM in data set [7], 1.51 µM in [8], 0.79 µM in data set [11] and 0.767 µM in [12].
